{
  "source": "ChEMBL document CHEMBL3621122",
  "about": "“Synthesis of new indole-based bisphosphonates and evaluation of their chelating ability in PE/CA-PJ15 cells” (Eur J Med Chem, 2015)",
  "key": {"[1]": {"tested_on": "Liver microsome", "experiment": "Drug level in human liver microsomes treated with tetraethyl (3-(indol-3-yl)propane-1,1-diyl)bis(phosphonate) at 5 uM preincubated for 5 mins followed by NADPH addition measured after 30 mins by LC/MS analysis", "assay_type": "ADME", "conditions": "0.5 h", "how_it_was_run": "(§1)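 Human liver microsomes (0.5 mg protein/ml) with substrate at 5 µM final in 100 mM potassium phosphate pH 7.4. Preincubated 5 min at 37 °C with shaking, then started with 1 mM NADPH. Stopped at 0 and 30 min with cold acetonitrile containing labetalol internal standard. Spun 12,000 g, 5 min, 4 °C; supernatant analysed by HPLC-MS/MS.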"}, "[2]": {"tested_on": "Liver microsome", "experiment": "Retention time of the compound in human liver microsomes at 5 uM preincubated for 5 mins followed by NADPH addition measured after 30 mins by LC/MS analysis", "assay_type": "ADME", "conditions": "0.5 h", "how_it_was_run": "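Microsomal incubation: 0.5 mg protein/ml, 5 µM substrate final, pH 7.4 phosphate, 5 min preincubation at 37 °C, 1 mM NADPH, quenched at 0 and 30 min with cold acetonitrile. Supernatant run by HPLC-MS/MS on a C18 column (100 × 2.1 mm, 40 °C). Mobile phases were water/0.1% formic acid and acetonitrile/0.1% formic acid at 0.3 mL/min, gradient from 0% B.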"}, "[3]": {"experiment": "Lipophilicity, log P of the compound", "assay_type": "physicochemical", "conditions": "octanol/water"}, "[4]": {"species": "Homo sapiens", "experiment": "Metal chelating activity in human PE/CA-PJ15 cells assessed as change in cytosolic Ca2+ concentration at 10 to 30 uM after 50 secs using Ca2+ containing medium by FURA-2 AM probe-based spectrophotofluorometric analysis", "assay_type": "functional, cell-based", "how_it_was_run": "(§2)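 Cultured PE/CA-PJ15 cells loaded with FURA-2 AM for 60 min at 37 °C in the dark. Cells resuspended in HBSS pH 7.4, either Ca2+-free (0.1 mM EGTA) or with 1 mM Ca2+. Bisphosphonate added to 10 µM, then a second addition 150 s later to 30 µM. Ratio fluorescence read at ex 340/380 nm, em 510 nm, converted to [Ca2+]c. Δ[Ca2+]c (nM) taken 50 s after addition; mean of 10 experiments ± SEM.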"}, "[5]": {"species": "Homo sapiens", "experiment": "Metal chelating activity in human PE/CA-PJ15 cells assessed as change in cytosolic Ca2+ concentration at 10 to 30 uM after 50 secs using Ca2+ free medium by FURA-2 AM probe-based spectrophotofluorometric analysis", "assay_type": "functional, cell-based", "how_it_was_run": "as §2"}, "[6]": {"species": "Homo sapiens", "experiment": "Metal chelating activity in human PE/CA-PJ15 cells assessed as decrease in extracellular Ca2+ concentration at 30 uM by FURA-2 AM probe-based spectrophotofluorometric analysis", "assay_type": "functional, cell-based", "parameters": "scale not given: the % may be the effect or the level left", "how_it_was_run": "(§3)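 Cell suspension was diluted into HBSS with 1 mM CaCl2 and lysed with 1% Triton X-100. Ca2+/Fura-2 fluorescence after lysis was set as 100%, and bisphosphonate (10–30 µM) was then added. The fluorescence drop was followed over time and read at 30 µM. Mean of 10 experiments ± SEM.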"}, "[7]": {"species": "Homo sapiens", "experiment": "Metal chelating activity in human PE/CA-PJ15 cells assessed as decrease in extracellular Ca2+ concentration by FURA-2 AM probe-based spectrophotofluorometric analysis", "assay_type": "functional, cell-based", "how_it_was_run": "as §3"}, "[8]": {"species": "Homo sapiens", "experiment": "Metal chelating activity in human PE/CA-PJ15 cells assessed as decrease in cytosolic Ca2+ concentration at 10 to 30 uM after 50 secs using Ca2+ free medium by FURA-2 AM probe-based spectrophotofluorometric analysis"}, "[9]": {"tested_on": "Liver microsome", "experiment": "Drug metabolism in human liver microsomes assessed as radical of 3-allyl-1H-indole/3-methyl-1H-indole formation by measuring remaining compound level at 5 uM preincubated for 5 mins followed by NADPH addition measured after 30 mins by LC/MS analysis", "assay_type": "ADME", "conditions": "0.5 h", "how_it_was_run": "(§4)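 Substrate at 5 µM final with human liver microsomes (0.5 mg protein/ml) in 100 mM potassium phosphate pH 7.4, preincubated 5 min at 37 °C with shaking; started with 1 mM NADPH. Stopped at 0 and 30 min with cold acetonitrile containing labetalol internal standard. Protein spun down; supernatant analysed by HPLC-MS/MS for parent remaining.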"}, "[10]": {"experiment": "Drug level in presence of tetraethyl (3-(indol-3-yl)propane-1,1-diyl)bis(phosphonate)", "assay_type": "physicochemical", "how_it_was_run": "as §4"}, "[11]": {"species": "Homo sapiens", "experiment": "Metal chelating activity in human PE/CA-PJ15 cells assessed as change in cytosolic Ca2+ concentration at 60 uM after 50 secs using Ca2+ containing medium by FURA-2 AM probe-based spectrophotofluorometric analysis", "assay_type": "functional, cell-based"}, "[12]": {"species": "Homo sapiens", "experiment": "Increase in cytosolic Ca2+ concentration in human PE/CA-PJ15 cells after 50 secs using Ca2+ containing medium by FURA-2 AM probe-based spectrophotofluorometric analysis", "assay_type": "functional, cell-based", "how_it_was_run": "as §2"}, "[13]": {"species": "Homo sapiens", "experiment": "Metal chelating activity in human PE/CA-PJ15 cells assessed as change in cytosolic Ca2+ concentration at 60 uM after 50 secs using Ca2+ free medium by FURA-2 AM probe-based spectrophotofluorometric analysis", "assay_type": "functional, cell-based"}, "[14]": {"tested_on": "Liver microsome", "experiment": "Drug metabolism in human liver microsomes assessed as radical of 3-allyl-5-fluoro-1H-indole formation by measuring remaining compound level at 5 uM preincubated for 5 mins followed by NADPH addition measured after 30 mins by LC/MS analysis", "assay_type": "ADME", "conditions": "0.5 h", "how_it_was_run": "as §4"}, "[15]": {"tested_on": "Liver microsome", "experiment": "Drug level in human liver microsomes treated with tetraethyl (3-(5-fluoroindol-3-yl)propane-1,1-diyl)bis(phosphonate) at 5 uM preincubated for 5 mins followed by NADPH addition measured after 30 mins by LC/MS analysis", "assay_type": "ADME", "conditions": "0.5 h", "how_it_was_run": "as §1"}},
  "note": "Calls of active or inactive are those of the source. The rule behind the calls is not given here.",
  "data": [
    {"compound": "[CH]=CCc1c[nH]c2ccccc12", "values": [
      {"measurement": "Drug metabolism", "setting": "[1]", "value": "metabolite_detected"},
      {"measurement": "Retention_time", "setting": "[2]", "value": 6.829, "unit": "min"}
    ]},
    {"compound": "NCCC(O)(P(=O)([O-])O)P(=O)([O-])O.[Na+].[Na+]", "values": [
      {"measurement": "logP", "setting": "[3]", "value": -4.7}
    ]},
    {"compound": "CCOP(=O)(OCC)C(CCc1c[nH]c2cc(C(F)(F)F)ccc12)P(=O)(OCC)OCC", "values": [
      {"measurement": "Activity", "setting": "[4]", "value": "Active"},
      {"measurement": "Activity", "setting": "[5]", "value": "Active"},
      {"measurement": "Activity", "setting": "[6]", "value": -5, "unit": "%"}
    ]},
    {"compound": "NCCCC(O)(P(=O)(O)O)P(=O)(O)O", "values": [
      {"measurement": "Activity", "setting": "[4]", "value": "Active"},
      {"measurement": "Activity", "setting": "[5]", "value": "Active"},
      {"measurement": "Activity", "setting": "[6]", "value": -7, "unit": "%"}
    ]},
    {"compound": "[CH2]c1c[nH]c2ccccc12", "values": [
      {"measurement": "Drug metabolism", "setting": "[1]", "value": "metabolite_detected"},
      {"measurement": "Retention_time", "setting": "[2]", "value": 5.183, "unit": "min"}
    ]},
    {"compound": "CCOP(=O)(OCC)C(CCc1c[nH]c2ccccc12)P(=O)(OCC)OCC", "values": [
      {"measurement": "Activity", "setting": "[4]", "value": "Active"},
      {"measurement": "Activity", "setting": "[5]", "value": "Active"},
      {"measurement": "Activity", "setting": "[7]", "value": "Dose-dependent effect"},
      {"measurement": "Activity", "setting": "[8]", "value": "Active"},
      {"measurement": "Stability", "setting": "[9]", "value": 20, "unit": "%"},
      {"measurement": "Activity", "setting": "[6]", "value": -73, "unit": "%"},
      {"measurement": "Retention_time", "setting": "[2]", "value": 8.142, "unit": "min"}
    ]},
    {"compound": "O=P(O)(O)C(CCc1c[nH]c2ccccc12)P(=O)(O)O", "values": [
      {"measurement": "Drug metabolism", "setting": "[10]", "value": "metabolite_detected"}
    ]},
    {"compound": "CCOP(=O)(OCC)C(CCc1c[nH]c2ccncc12)P(=O)(OCC)OCC", "values": [
      {"measurement": "Activity", "setting": "[5]", "value": "inactive"},
      {"measurement": "Activity", "setting": "[11]", "value": 67, "unit": "nM"},
      {"measurement": "Activity", "setting": "[12]", "value": "Dose-dependent effect"},
      {"measurement": "Activity", "setting": "[13]", "value": 36, "unit": "nM"},
      {"measurement": "Activity", "setting": "[8]", "value": "inactive"},
      {"measurement": "Activity", "setting": "[6]", "value": -6, "unit": "%"}
    ]},
    {"compound": "O=P(O)(O)C(CCc1c(C2Nc3ccccc3C2CCC(P(=O)(O)O)P(=O)(O)O)[nH]c2ccccc12)P(=O)(O)O", "note": "(stereo unspecified)", "values": [
      {"measurement": "Drug metabolism", "setting": "[10]", "value": "metabolite_detected"}
    ]},
    {"compound": "CCOP(=O)(OCC)C(CCc1c[nH]c2ccc(F)cc12)P(=O)(OCC)OCC", "values": [
      {"measurement": "Activity", "setting": "[4]", "value": "Active"},
      {"measurement": "Stability", "setting": "[14]", "value": 20, "unit": "%"},
      {"measurement": "Activity", "setting": "[5]", "value": "Active"},
      {"measurement": "Activity", "setting": "[8]", "value": "Active"},
      {"measurement": "Activity", "setting": "[6]", "value": -34, "unit": "%"},
      {"measurement": "Retention_time", "setting": "[2]", "value": 8.365, "unit": "min"}
    ]},
    {"compound": "[CH]=CCc1c[nH]c2ccc(F)cc12", "values": [
      {"measurement": "Drug metabolism", "setting": "[15]", "value": "metabolite_detected"},
      {"measurement": "Retention_time", "setting": "[2]", "value": 5.628, "unit": "min"}
    ]},
    {"compound": "O=P([O-])(O)C(O)(Cc1cccnc1)P(=O)(O)O.[Na+]", "note": "[RISEDRONATE SODIUM]", "values": [
      {"measurement": "logP", "setting": "[3]", "value": -3.6}
    ]},
    {"compound": "CCOP(=O)(OCC)C(CCc1c[nH]c2cc(F)ccc12)P(=O)(OCC)OCC", "values": [
      {"measurement": "Activity", "setting": "[4]", "value": "Active"},
      {"measurement": "Activity", "setting": "[5]", "value": "Active"},
      {"measurement": "Activity", "setting": "[6]", "value": -18, "unit": "%"}
    ]},
    {"compound": "O=P(O)(O)C(Cl)(Cl)P(=O)(O)O", "note": "[CLODRONATE DISODIUM]", "values": [
      {"measurement": "Activity", "setting": "[4]", "value": "Active"},
      {"measurement": "Activity", "setting": "[5]", "value": "Active"},
      {"measurement": "Activity", "setting": "[6]", "value": -12, "unit": "%"},
      {"measurement": "logP", "setting": "[3]; read-out: logP", "value": -2.4}
    ]},
    {"compound": "CC(O)(P(=O)(O)O)P(=O)(O)O", "note": "[ETIDRONATE DISODIUM]", "values": [
      {"measurement": "logP", "setting": "[3]; read-out: logP", "value": -3.8}
    ]},
    {"compound": "CCOP(=O)(OCC)C(CCc1c[nH]c2ccc(C(F)(F)F)cc12)P(=O)(OCC)OCC", "values": [
      {"measurement": "Activity", "setting": "[4]", "value": "Active"},
      {"measurement": "Activity", "setting": "[5]", "value": "Active"},
      {"measurement": "Activity", "setting": "[6]", "value": -16.5, "unit": "%"}
    ]}
  ]
}
